Reference: ChEMBL document CHEMBL1124354, “Potential antiatherosclerotic agents. 6. Hypocholesterolemic trisubstituted urea analogues” (J Med Chem, 1989)

Key:
[1] = target: T1, Sterol O-acyltransferase 1 (Rattus norvegicus) (UniProt O70536); experiment: In vitro percentage inhibition against acyl coenzyme A:cholesterol acyltransferase derived from rat adrenals; design: concentration or dose not given beside the values; conditions: concentration not given here
T1 sequence (whole entry): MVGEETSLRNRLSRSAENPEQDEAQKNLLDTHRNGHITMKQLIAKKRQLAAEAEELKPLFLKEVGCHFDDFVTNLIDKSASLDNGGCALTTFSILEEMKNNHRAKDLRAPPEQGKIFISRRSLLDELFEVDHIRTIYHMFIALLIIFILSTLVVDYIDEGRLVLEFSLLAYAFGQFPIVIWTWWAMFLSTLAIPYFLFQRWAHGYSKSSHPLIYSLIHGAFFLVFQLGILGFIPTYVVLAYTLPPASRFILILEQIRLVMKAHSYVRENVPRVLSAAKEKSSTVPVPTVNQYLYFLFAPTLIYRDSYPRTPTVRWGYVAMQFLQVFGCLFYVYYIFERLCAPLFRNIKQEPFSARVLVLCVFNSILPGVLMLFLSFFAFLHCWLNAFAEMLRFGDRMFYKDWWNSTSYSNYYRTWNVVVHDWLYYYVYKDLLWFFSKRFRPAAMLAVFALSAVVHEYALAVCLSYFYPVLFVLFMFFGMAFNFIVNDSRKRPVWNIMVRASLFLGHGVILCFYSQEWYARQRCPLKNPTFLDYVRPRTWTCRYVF
How it was run: (§1)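 Rat adrenal 1000g supernatant (microsomal ACAT) in 0.2 M KH2PO4 pH 7.4 with BSA; test compound at final 5.2 µg/mL, preincubated 37 °C 10 min; [14C]oleoyl-CoA (0.4 µCi) added, 37 °C 30 min. Cholesteryl ester separated by TLC, scintillation counted; mean percent inhibition against compound-free control.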

[2] = target: T1, Sterol O-acyltransferase 1 (Rattus norvegicus); experiment: Serum hypolipidemic activity in rats; format: functional
How it was run: (§2)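 Male CD-1 Sprague-Dawley rats, 140–150 g, fed 1% cholesterol/0.5% cholic acid diet with compound admixed at 0.01% (about 10 mg/kg/day) for 7 days. Serum and liver cholesterol measured by Technicon autoanalyzer methods; expressed as percent of control.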

[3] = target: T1, Sterol O-acyltransferase 1 (Rattus norvegicus); experiment: Liver hypolipidemic activity in rats; format: functional; how it was run: as §2
[4] = target: T1, Sterol O-acyltransferase 1 (Rattus norvegicus); experiment: In vitro percentage inhibition against Acyl coenzyme A:cholesterol acyltransferase derived from rat adrenals; design: concentration or dose not given beside the values; conditions: concentration not given here; how it was run: as §1

Row | inhibition [1] [%] | inhibition [4] [%] | Structure (SMILES) | also measured
1 | 14 |  | O=C(O)c1ccc(NC(=O)N(Cc2ccccc2)Cc2ccccc2)cc1 | 
2 | 76 |  | CCCCN(Cc1ccccc1)C(=O)Nc1c(C)cc(C)cc1C | SS [2]: 63%; LS [3]: 37%
3 | 85 |  | O=C(Nc1ccc(I)cc1)N(Cc1ccccc1)Cc1ccccc1 | 
4 |  | 67 | CSc1ccc(NC(=O)N(Cc2ccccc2)Cc2ccccc2)cc1 | 
5 | 88 |  | CCCCN(CCCC)C(=O)Nc1cccc(C)c1C | 
6 | 56 |  | CCCCN(CCCC)C(=O)Nc1ccc(F)cc1 | 
7 | 34 |  | COc1cccc(NC(=O)NCc2ccccc2)c1 | SS [2]: 110%; LS [3]: 94%
8 |  | 85 | CCCCN(CCCC)C(=O)Nc1cccc(Cl)c1Cl | 
9 | 18 |  | CCN(CC)C(=O)Nc1ccc(C)cc1C | 
10 | 93 |  | CCCCN(Cc1ccccc1)C(=O)Nc1cc(C)ccc1C | 
11 |  | 96 | CCCCN(CCCC)C(=O)Nc1cc(C)ccc1C | SS [2]: 127%; LS [3]: 110%
12 |  | 53 | CCCCN(CCC(c1ccccc1)c1ccccc1)C(=O)Nc1ccc(C)cc1C | 
13 |  | 95 | O=C(Nc1ccc(Cl)c(Cl)c1)N(Cc1ccccc1)Cc1ccccc1 | 
14 | 88 |  | CCCCN(Cc1ccccc1)C(=O)Nc1c(Cl)cc(Cl)cc1Cl | SS [2]: 48%; LS [3]: 32%
15 |  | 42 | CCCCCCCC/C=C/CCCCCCCCN(Cc1ccc(CCCC)cc1)C(=O)Nc1ccc(C)cc1C (stereo in doubt; 160) | 
16 | 72 |  | COc1ccc(NC(=O)N(Cc2ccccc2)Cc2ccccc2)cc1 | 
17 |  | 78 | CCC(C)N(C(=O)Nc1ccc(C)cc1C)C(C)CC (stereo not drawn) | 
18 |  | 49 | CCCCCCCCCCCN(CCCCCCCCCCC)C(=O)Nc1ccc(C)cc1C | 
19 |  | 9 | CCCCCCCC/C=C/CCCCCCCCN(Cc1ccc(CCCC)cc1)C(=O)Nc1ccc(C)cc1C (stereo in doubt; 161) | SS [2]: 130%; LS [3]: 87%
20 |  | 55 | CCCCN(CCCC)C(=O)Nc1ccc(C(C)=O)cc1 | 
21 | 86 |  | CCCCN(Cc1ccccc1)C(=O)Nc1cccc(C)c1C | 
22 | 90 |  | CCCCOc1ccc(NC(=O)N(Cc2ccccc2)Cc2ccccc2)cc1 | 
23 |  | 72 | CCc1cccc(CC)c1NC(=O)N(Cc1ccccc1)Cc1ccccc1 | 
24 |  | 72 | O=C(Nc1cc(F)ccc1F)N(Cc1ccccc1)Cc1ccccc1 | 
25 | 74 |  | CCCCN(Cc1ccccc1)C(=O)Nc1cc(OC)c(OC)c(OC)c1 | 

Row | inhibition [1] [%] | inhibition [4] [%] | Structure (SMILES) | also measured
26 | 80 |  | Cc1ccc(NC(=O)N(CC(C)C)CC(C)C)c(C)c1 | 
27 | 85 |  | CCCCN(CCCC)C(=O)Nc1cccc(SC)c1 | 
28 | -1 |  | Cc1ccc(NC(=O)N(C(C)C)C(C)C)c(C)c1 | 
29 | 74 |  | CCCCN(CCCC)C(=O)Nc1c(C)cc(C)cc1C | 
30 |  | 86 | CCCCN(CCCC)C(=O)Nc1cccc(Br)c1 | 
31 |  | 92 | O=C(Nc1ccc(Cl)c(C(F)(F)F)c1)N(Cc1ccccc1)Cc1ccccc1 | 
32 |  | 37 | CCCCN(Cc1ccccc1)C(=O)Nc1ccccc1[N+](=O)[O-] | 
33 | 83 |  | CCCCN(Cc1ccccc1)C(=O)Nc1c(C)cccc1C | SS [2]: 68%; LS [3]: 91%
34 |  | 48 | CN(C(=O)Nc1cc(Cl)ccc1Cl)c1ccccc1 | 
35 | -7 |  | Cc1ccc(NC(=O)N(C)C)c(C)c1 | 
36 | 80 |  | CCCCN(CCCC)C(=O)Nc1ccc(C)cc1 | 
37 |  | 87 | CCCCN(CCCC)C(=O)Nc1ccc([N+](=O)[O-])cc1Cl | 
38 |  | 9 | CCN(C(=O)Nc1ccccc1C)c1ccccc1 | 
39 |  | 97 | CCCCN(CC(C)(c1ccccc1)c1ccccc1)C(=O)Nc1ccc(C)cc1C | 
40 |  | 75 | CCCCN(CCCC)C(=O)Nc1ccc([N+](=O)[O-])cc1 | 
41 | 91 |  | CCCCN(Cc1ccccc1)C(=O)Nc1cc(Cl)cc(Cl)c1 | SS [2]: 120%; LS [3]: 107%
42 |  | 80 | O=C(Nc1cccc(Cl)c1Cl)N(Cc1ccccc1)Cc1ccccc1 | 
43 | 80 |  | O=C(Nc1ccc(Br)cc1)N(Cc1ccccc1)Cc1ccccc1 | 
44 | 76 |  | CCCCN(CCCC)C(=O)Nc1ccc(C(C)C)cc1 | 
45 | 89 |  | Cc1cccc(NC(=O)N(Cc2ccccc2)Cc2ccccc2)c1 | 
46 |  | 91 | COc1ccccc1NC(=O)N(Cc1ccccc1)Cc1ccccc1 | 
47 |  | 83 | O=C(Nc1ccc(Cl)cc1Cl)N(Cc1ccccc1)Cc1ccccc1 | 
48 | 85 |  | CCCCN(CCCC)C(=O)Nc1c(C)cccc1C | 
49 |  | 33 | Cc1ccc(Cl)cc1NC(=O)NCc1ccccc1 | 
50 |  | 82 | O=C(Nc1cc(Cl)ccc1Cl)N(Cc1ccccc1)Cc1ccccc1 | 

Row | inhibition [1] [%] | inhibition [4] [%] | Structure (SMILES) | also measured
51 |  |  | CCCCN(Cc1ccccc1)C(=O)Nc1ccc(C(=O)O)cc1C | SS [2]: 76%; LS [3]: 88%
52 | 81 |  | CCCCN(Cc1ccccc1)C(=O)Nc1cc(Cl)ccc1OC | 
53 |  | 56 | CCCCN(CCC12CC3CC(CC(C3)C1)C2)C(=O)Nc1ccc(C)cc1C | 
54 | 78 |  | O=C(Nc1ccc(Cl)cc1)N(Cc1ccccc1)Cc1ccccc1 | 
55 |  | 83 | CCCCN(CCCC)C(=O)Nc1ccc(I)cc1 | 
56 | 89 |  | CCCCN(Cc1ccccc1)C(=O)Nc1cccc(Cl)c1 | 
57 | 64 |  | CCCCN(C)C(=O)Nc1ccc(Cl)c(Cl)c1 | 
58 | 81 |  | CC(=O)c1cccc(NC(=O)N(Cc2ccccc2)Cc2ccccc2)c1 | 
59 |  | 90 | CCCCCCCCCN(CCCCCCCCC)C(=O)Nc1ccc(C)cc1C | 
60 | 90 |  | Cc1ccc(NC(=O)N(C2CCCC2)C2CCCC2)c(C)c1 | SS [2]: 98%; LS [3]: 113%
61 |  | 35 | Cc1ccc(NC(=O)NCc2ccccc2)c(C)c1 | 
62 |  | 61 | CCCCN(Cc1ccccc1)C(=O)Nc1cc(Cl)c(N)c(Cl)c1 | 
63 | 85 |  | CCCCN(Cc1ccccc1)C(=O)Nc1cccc(Cl)c1OC | 
64 | 87 |  | Cc1ccc(NC(=O)N(Cc2ccccc2)Cc2ccccc2)cc1 | 
65 | 8 |  | CCCN(CCC)C(=O)Nc1ccc(C)cc1C | 
66 |  | 74 | CCc1cccc(C)c1NC(=O)N(Cc1ccccc1)Cc1ccccc1 | 
67 | 87 |  | CCCCN(Cc1ccccc1)C(=O)Nc1ccc(C)c(C)c1 | 
68 |  | 89 | O=C(Nc1c(Cl)cccc1Cl)N(Cc1ccccc1)Cc1ccccc1 | 
69 | 79 |  | CCCCN(Cc1ccccc1)C(=O)Nc1ccccc1C | SS [2]: 109%; LS [3]: 137%
70 | 62 |  | CCCCN(CCCC)C(=O)Nc1cc(Cl)c(Cl)cc1Cl | SS [2]: 111%; LS [3]: 103%
71 | 93 |  | CCOC(=O)c1ccc(NC(=O)N(Cc2ccccc2)Cc2ccccc2)cc1 | SS [2]: 120%; LS [3]: 83%
72 | 81 |  | O=C(Nc1cccc([N+](=O)[O-])c1)N(Cc1ccccc1)Cc1ccccc1 | 
73 |  | 56 | Cc1cccc(C)c1NC(=O)N(Cc1ccccc1)Cc1ccccc1 | 
74 | 62 |  | CCCCN(CCCC)C(=O)Nc1ccccc1C | SS [2]: 81%; LS [3]: 111%
75 |  | 49 | CCCCN(CCCC)C(=O)Nc1ccc(C)c(C)c1 | 

Row | inhibition [1] [%] | inhibition [4] [%] | Structure (SMILES) | also measured
76 |  | 74 | CCCCN(CC(c1ccccc1)C1CCCCC1)C(=O)Nc1ccc(C)cc1C (stereo not drawn) | 
77 | 51 |  | CCCCN(CCCC)C(=O)Nc1ccccc1Br | 
78 | 87 |  | COc1cccc(NC(=O)N(Cc2ccccc2)Cc2ccccc2)c1 | 
79 | 59 |  | CCCCN(CCCC)C(=O)Nc1ccc(OC)cc1 | SS [2]: 127%; LS [3]: 109%
80 | 88 |  | O=C(Nc1ccccc1Cl)N(Cc1ccccc1)Cc1ccccc1 | 
81 | 96 |  | CCCCN(Cc1ccccc1)C(=O)Nc1ccc(Cl)c(Cl)c1 | 
82 | 75 |  | CCCCN(CCCC)C(=O)Nc1cc(Cl)ccc1C | 
83 | 86 |  | CCCCN(Cc1ccccc1)C(=O)Nc1cccc(C(F)(F)F)c1 | SS [2]: 84%; LS [3]: 104%
84 | 86 |  | CCCCN(Cc1ccccc1)C(=O)Nc1cc(Cl)ccc1O | 
85 | 94 |  | CCCCN(Cc1ccccc1)C(=O)Nc1cc(C)cc(C)c1 | SS [2]: 93%; LS [3]: 75%
86 | 88 |  | CCCCN(CCCC)C(=O)Nc1ccc(Cl)cc1C | 
87 | 94 |  | O=C(Nc1ccccc1Br)N(Cc1ccccc1)Cc1ccccc1 | 
88 |  | 84 | Cc1cccc(Cl)c1NC(=O)N(Cc1ccccc1)Cc1ccccc1 | 
89 |  | 86 | CCCCC(CC)CN(CC(CC)CCCC)C(=O)Nc1ccc(C)cc1C (stereo not drawn) | 
90 | 64 |  | CCCCN(CCCC)C(=O)Nc1ccccc1 | SS [2]: 121%; LS [3]: 100%
91 | 92 |  | CCCCN(Cc1ccccc1)C(=O)Nc1cccc(C)c1 | 
92 | 77 |  | Cc1ccccc1NC(=O)N(Cc1ccccc1)Cc1ccccc1 | 
93 |  | 40 | CCCCN(CCCCC1CCCCC1)C(=O)Nc1ccc(C)cc1C | 
94 | 88 |  | COc1ccc(OC)c(NC(=O)N(Cc2ccccc2)Cc2ccccc2)c1 | 
95 | 68 |  | O=C(Nc1ccc(Cl)cc1)N(Cc1ccccc1)c1ccccc1 | SS [2]: 67%; LS [3]: 102%
96 |  | 89 | Cc1ccc(C)c(NC(=O)N(Cc2ccccc2)Cc2ccccc2)c1 | 
97 | 43 |  | C=CCN(CC=C)C(=O)Nc1ccc(C)cc1C | 
98 | 82 |  | O=C(Nc1ccc(Br)cc1Br)N(Cc1ccccc1)c1ccccc1 | 
